# Data reported in ChEMBL document CHEMBL4689842, “EUbOPEN Chemogenomics Library wave 1” (2021).
# Experiments:
# Format in all cases: toxicity, cell-based
# U2OS [1] = assay: Multiplex assay against U2OS; settings: human
# In short: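 With compound added, live cells were imaged on a CQ1 microscope at 37°C and 5% CO2; staining with Hoechst33342, BioTracker Green Microtubule Cytoskeleton Dye, MitoTracker Red and Annexin V Alexa Fluor 680 had been done at seeding. The CellPathfinder machine-learning gating scheme split cells into Hoechst high-intensity objects or normal cells, normal cells into healthy, pyknosed or fragmented nuclei, and pyknosed cells into mitotic or apoptotic. The tubulin, mitochondrial-mass and membrane-permeability phenotypes are per cents of healthy-nucleus cells.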
# HEK-293T = assay: Incucyte cell viability with HEK293T; settings: human, 10 µM, compound concentration 10 uM; note: filed as whole numbers so only -1 and 0 and 1 occur
# U2OS [2] = assay: Incucyte cell viability with U2OS; settings: human, 10 µM, compound concentration 10 uM; note: filed as whole numbers so only -1 and 0 and 1 occur
# [3] = 12 h, 1 µM, compound concentration 1 uM, replicate 1
# [4] = 12 h, 1 µM, compound concentration 1 uM, replicate 2
# [5] = 12 h, 10 µM, compound concentration 10 uM, replicate 1
# [6] = 12 h, 10 µM, compound concentration 10 uM, replicate 2
# [7] = 24 h, 1 µM, compound concentration 1 uM, replicate 1
# [8] = 24 h, 1 µM, compound concentration 1 uM, replicate 2
# [9] = 24 h, 10 µM, compound concentration 10 uM, replicate 1
# [10] = 24 h, 10 µM, compound concentration 10 uM, replicate 2
# [11] = 48 h, 1 µM, compound concentration 1 uM, replicate 1
# [12] = 48 h, 1 µM, compound concentration 1 uM, replicate 2
# [13] = 48 h, 10 µM, compound concentration 10 uM, replicate 1
# [14] = 48 h, 10 µM, compound concentration 10 uM, replicate 2
# [15] = 0 h, replicate number 1, timepoint 0 hours
# [16] = 0 h, replicate number 2, timepoint 0 hours
# [17] = 6 h, replicate number 1, timepoint 6 hours
# [18] = 12 h, replicate number 1, timepoint 12 hours
# [19] = 18 h, replicate number 1, timepoint 18 hours
# [20] = 24 h, replicate number 1, timepoint 24 hours
smiles,measurement,setting,value
C=CC(=O)Nc1cc(-n2c(=O)ccc3cnc4ccc(-c5ccc(NS(C)(=O)=O)cc5)cc4c32)ccc1C,Population Apoptotic (%),U2OS [1]; [3],35%
same,Population Fragmented Nuclei (%),U2OS [1]; [3],6%
same,Population Healthy Nuclei (%),U2OS [1]; [3],80%
same,Population Hoechst High Intensity Objects (%),U2OS [1]; [3],3%
same,Population Membrane Permeable-Phenotype (%),U2OS [1]; [3],7%
same,Population Mitochondria Different-Phenotype (%),U2OS [1]; [3],4%
same,Population Mitotic Cells (%),U2OS [1]; [3],65%
same,Population Normal (%),U2OS [1]; [3],96%
same,Population Pyknosed Nuclei (%),U2OS [1]; [3],12%
same,Population Tubulin-Different-Phenotype (%),U2OS [1]; [3],6%
same,Total Cell Count,U2OS [1]; [3],164
same,Population Apoptotic (%),U2OS [1]; [4],33%
same,Population Fragmented Nuclei (%),U2OS [1]; [4],10%
same,Population Healthy Nuclei (%),U2OS [1]; [4],77%
same,Population Hoechst High Intensity Objects (%),U2OS [1]; [4],7%
same,Population Membrane Permeable-Phenotype (%),U2OS [1]; [4],0%
same,Population Mitochondria Different-Phenotype (%),U2OS [1]; [4],10%
same,Population Mitotic Cells (%),U2OS [1]; [4],66%
same,Population Normal (%),U2OS [1]; [4],92%
same,Population Tubulin-Different-Phenotype (%),U2OS [1]; [4],10%
same,Total Cell Count,U2OS [1]; [4],53
same,Population Apoptotic (%),U2OS [1]; [5],30%
same,Population Fragmented Nuclei (%),U2OS [1]; [5],19%
same,Population Healthy Nuclei (%),U2OS [1]; [5],66%
same,Population Hoechst High Intensity Objects (%),U2OS [1]; [5],7%
same,Population Membrane Permeable-Phenotype (%),U2OS [1]; [5],10%
same,Population Mitochondria Different-Phenotype (%),U2OS [1]; [5],26%
same,Population Mitotic Cells (%),U2OS [1]; [5],69%
same,Population Normal (%),U2OS [1]; [5],92%
same,Population Pyknosed Nuclei (%),U2OS [1]; [5],14%
same,Population Tubulin-Different-Phenotype (%),U2OS [1]; [5],29%
same,Total Cell Count,U2OS [1]; [5],173
same,Population Apoptotic (%),U2OS [1]; [6],76%
same,Population Fragmented Nuclei (%),U2OS [1]; [6],8%
same,Population Healthy Nuclei (%),U2OS [1]; [6],54%
same,Population Hoechst High Intensity Objects (%),U2OS [1]; [6],9%
same,Population Membrane Permeable-Phenotype (%),U2OS [1]; [6],12%
same,Population Mitochondria Different-Phenotype (%),U2OS [1]; [6],56%
same,Population Mitotic Cells (%),U2OS [1]; [6],23%
same,Population Normal (%),U2OS [1]; [6],90%
same,Population Pyknosed Nuclei (%),U2OS [1]; [6],36%
same,Population Tubulin-Different-Phenotype (%),U2OS [1]; [6],52%
same,Total Cell Count,U2OS [1]; [6],51
same,Population Apoptotic (%),U2OS [1]; [7],28%
same,Population Fragmented Nuclei (%),U2OS [1]; [7],6%
same,Population Healthy Nuclei (%),U2OS [1]; [7],86%
same,Population Hoechst High Intensity Objects (%),U2OS [1]; [7],4%
same,Population Membrane Permeable-Phenotype (%),U2OS [1]; [7],4%
same,Population Mitochondria Different-Phenotype (%),U2OS [1]; [7],8%
same,Population Mitotic Cells (%),U2OS [1]; [7],71%
same,Population Normal (%),U2OS [1]; [7],95%
same,Population Pyknosed Nuclei (%),U2OS [1]; [7],6%
same,Population Tubulin-Different-Phenotype (%),U2OS [1]; [7],12%
same,Total Cell Count,U2OS [1]; [7],216
same,Population Apoptotic (%),U2OS [1]; [8],55%
same,Population Fragmented Nuclei (%),U2OS [1]; [8],11%
same,Population Healthy Nuclei (%),U2OS [1]; [8],76%
same,Population Hoechst High Intensity Objects (%),U2OS [1]; [8],2%
same,Population Membrane Permeable-Phenotype (%),U2OS [1]; [8],3%
same,Population Mitochondria Different-Phenotype (%),U2OS [1]; [8],15%
same,Population Mitotic Cells (%),U2OS [1]; [8],44%
same,Population Normal (%),U2OS [1]; [8],97%
same,Population Pyknosed Nuclei (%),U2OS [1]; [8],11%
same,Population Tubulin-Different-Phenotype (%),U2OS [1]; [8],22%
same,Total Cell Count,U2OS [1]; [8],79
same,Population Apoptotic (%),U2OS [1]; [9],53%
same,Population Fragmented Nuclei (%),U2OS [1]; [9],17%
same,Population Healthy Nuclei (%),U2OS [1]; [9],69%
same,Population Hoechst High Intensity Objects (%),U2OS [1]; [9],3%
same,Population Membrane Permeable-Phenotype (%),U2OS [1]; [9],8%
same,Population Mitochondria Different-Phenotype (%),U2OS [1]; [9],17%
same,Population Mitotic Cells (%),U2OS [1]; [9],46%
same,Population Normal (%),U2OS [1]; [9],96%
same,Population Pyknosed Nuclei (%),U2OS [1]; [9],13%
same,Population Tubulin-Different-Phenotype (%),U2OS [1]; [9],15%
same,Total Cell Count,U2OS [1]; [9],202
same,Population Apoptotic (%),U2OS [1]; [10],84%
same,Population Fragmented Nuclei (%),U2OS [1]; [10],21%
same,Population Healthy Nuclei (%),U2OS [1]; [10],32%
same,Population Hoechst High Intensity Objects (%),U2OS [1]; [10],5%
same,Population Membrane Permeable-Phenotype (%),U2OS [1]; [10],22%
same,Population Mitochondria Different-Phenotype (%),U2OS [1]; [10],50%
same,Population Mitotic Cells (%),U2OS [1]; [10],15%
same,Population Normal (%),U2OS [1]; [10],94%
same,Population Pyknosed Nuclei (%),U2OS [1]; [10],46%
same,Population Tubulin-Different-Phenotype (%),U2OS [1]; [10],33%
same,Total Cell Count,U2OS [1]; [10],59
same,Population Apoptotic (%),U2OS [1]; [11],25%
same,Population Fragmented Nuclei (%),U2OS [1]; [11],5%
same,Population Healthy Nuclei (%),U2OS [1]; [11],87%
same,Population Hoechst High Intensity Objects (%),U2OS [1]; [11],2%
same,Population Membrane Permeable-Phenotype (%),U2OS [1]; [11],1%
same,Population Mitochondria Different-Phenotype (%),U2OS [1]; [11],14%
same,Population Mitotic Cells (%),U2OS [1]; [11],74%
same,Population Normal (%),U2OS [1]; [11],97%
same,Population Pyknosed Nuclei (%),U2OS [1]; [11],7%
same,Population Tubulin-Different-Phenotype (%),U2OS [1]; [11],14%
same,Total Cell Count,U2OS [1]; [11],360
same,Population Apoptotic (%),U2OS [1]; [12],9%
same,Population Fragmented Nuclei (%),U2OS [1]; [12],9%
same,Population Healthy Nuclei (%),U2OS [1]; [12],81%
same,Population Hoechst High Intensity Objects (%),U2OS [1]; [12],3%
same,Population Membrane Permeable-Phenotype (%),U2OS [1]; [12],0%
same,Population Mitochondria Different-Phenotype (%),U2OS [1]; [12],12%
same,Population Mitotic Cells (%),U2OS [1]; [12],90%
same,Population Normal (%),U2OS [1]; [12],96%
same,Population Pyknosed Nuclei (%),U2OS [1]; [12],9%
same,Population Tubulin-Different-Phenotype (%),U2OS [1]; [12],20%
same,Total Cell Count,U2OS [1]; [12],115
same,Population Apoptotic (%),U2OS [1]; [13],77%
same,Population Fragmented Nuclei (%),U2OS [1]; [13],15%
same,Population Healthy Nuclei (%),U2OS [1]; [13],72%
same,Population Hoechst High Intensity Objects (%),U2OS [1]; [13],4%
same,Population Membrane Permeable-Phenotype (%),U2OS [1]; [13],10%
same,Population Mitochondria Different-Phenotype (%),U2OS [1]; [13],19%
same,Population Mitotic Cells (%),U2OS [1]; [13],22%
same,Population Normal (%),U2OS [1]; [13],95%
same,Population Pyknosed Nuclei (%),U2OS [1]; [13],12%
same,Population Tubulin-Different-Phenotype (%),U2OS [1]; [13],9%
same,Total Cell Count,U2OS [1]; [13],257
same,Population Apoptotic (%),U2OS [1]; [14],95%
same,Population Fragmented Nuclei (%),U2OS [1]; [14],19%
same,Population Healthy Nuclei (%),U2OS [1]; [14],35%
same,Population Hoechst High Intensity Objects (%),U2OS [1]; [14],5%
same,Population Membrane Permeable-Phenotype (%),U2OS [1]; [14],22%
same,Population Mitochondria Different-Phenotype (%),U2OS [1]; [14],33%
same,Population Mitotic Cells (%),U2OS [1]; [14],4%
same,Population Normal (%),U2OS [1]; [14],94%
same,Population Pyknosed Nuclei (%),U2OS [1]; [14],45%
same,Population Tubulin-Different-Phenotype (%),U2OS [1]; [14],33%
same,Total Cell Count,U2OS [1]; [14],54
same,Growth Rate,HEK-293T; [15],0
same,Growth Rate,HEK-293T; [16],1
same,Growth Rate,HEK-293T; [17],0
same,Growth Rate,HEK-293T; [18],0
same,Growth Rate,HEK-293T; [19],0
same,Growth Rate,HEK-293T; [20],0
same,Growth Rate,U2OS [2]; [15],0
same,Growth Rate,U2OS [2]; [16],1
same,Growth Rate,U2OS [2]; [17],1
same,Growth Rate,U2OS [2]; [18],1
same,Growth Rate,"U2OS [2]; 12 h, replicate number 2, timepoint 12 hours",0
same,Growth Rate,U2OS [2]; [19],0
same,Growth Rate,U2OS [2]; [20],0
